The record followed here is the RNAGym collection of RNA variant scans (doi:10.1002/anie.201605470).

B1: Osa-1-4 twister ribozyme (parent)
chain: CCGCCUAACACUGCCAAUGCCGGUCCCAAGCCCGGAUAAAAGUGGAGGGGGCGG

In this series the parent is B1. The series can be described thus: self-cleavage, relative activity (ratio to wild type); higher = more cleavage; co-transcriptional. Put shortly: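 A DNA template was synthesised for a 54-nucleotide twister ribozyme from Oryza sativa, with 97 % wild-type base and 1 % of each other base at each of the 48 positions downstream of the cleavage site. The ribozyme cleaved itself co-transcriptionally during 2 h of in vitro transcription at 37 °C. Reverse transcription with a template-switching oligonucleotide, PCR amplification and deep sequencing followed, and cleavage status came from reads with or without upstream sequence. Relative activity is the fraction cleaved normalised to wild type.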
CCGCCUAACACUGCCAAUGCCGGUCCCAAACCCGGCUAAAAGUGGAGGGGGCGG: the self-cleavage stood at 0.02.

Take CCGCCUAACACUGCCAAUGCCGGUCCCAACCCCGGCUAAAAGUGGAGGGGGCGG: the self-cleavage was 0.05.

CCGCCUAACACUGCCAAUGCCGGUCCCAAUCCCGGCUAAAAGUGGAGGGGGCGG: the self-cleavage came out at 0.03.

For the variant CCGCCUAACACUGCCAAUGCCGGUCUCAAGCCCGGCUAAAAGUGGAGGGGGCGG, the self-cleavage turned out to be 0.12.

Turning to CCGCCUAACACUGCCAAUGCCGGUCGCAAGCCCGGCUAAAAGUGGAGGGGGCGG, the self-cleavage came to 0.06.

For CCGCCUAACACUGCCAAUGCCGGUCACAAGCCCGGCUAAAAGUGGAGGGGGCGG, the self-cleavage turned out to be 0.03.

Consider CCGCCUAACACUGCCAAUGCCGGUCCCAAGCCCGGCUAAAACUGGAGGGGGCGG, for which the self-cleavage came out at 0.08.

As for CCGCCUAACACUGCCAAUGCCGGUCCCAAGCCCGGCUAAAAAUGGAGGGGGCGG, the self-cleavage is 0.1.

Regarding CCGCCUAACACUGCCAAUGCCGGUCCCAAGCCCGGCUAAAAUUGGAGGGGGCGG, the self-cleavage came out at 0.04.

CCGCCUAACACUGCCAAUGCCGGUCCCAAGCCAGGCUAAAAGUGGAGGGGGCGG: the self-cleavage was 0.06.

For CCGCCUAACACUGCCAAUGCCGGUCCCAAGCCUGGCUAAAAGUGGAGGGGGCGG, the self-cleavage came to 0.13.

Consider CCGCCUAACACUGCCAAUGCCGGUCCCAAGCCGGGCUAAAAGUGGAGGGGGCGG, for which the self-cleavage was 0.04.

In the case of CCGCCUAACACUGCCAAUGCCGGUUCCAAGCCCGGCUAAAAGUGGAGGGGGCGG, the self-cleavage is 0.1.

Take CCGCCUAACACUGCCAAUGCCGGUACCAAGCCCGGCUAAAAGUGGAGGGGGCGG: the self-cleavage was 0.06.

Regarding CCGCCUAACACUGCCAAUGCCGGUGCCAAGCCCGGCUAAAAGUGGAGGGGGCGG, the self-cleavage came out at 0.04.

As to CCGCCUAACACUCCCAAUGCCGGUCCCAAGCCCGGCUAAAAGUGGAGGGGGCGG, the self-cleavage stood at 0.03.

For the variant CCGCCUAACACUUCCAAUGCCGGUCCCAAGCCCGGCUAAAAGUGGAGGGGGCGG, the self-cleavage was determined as 0.02.

Consider CCGCCUAACACUACCAAUGCCGGUCCCAAGCCCGGCUAAAAGUGGAGGGGGCGG, for which the self-cleavage turned out to be 0.04.

Regarding CCGCCUAACACUGCCAAUGCCGUUCCCAAGCCCGGCUAAAAGUGGAGGGGGCGG, the self-cleavage came out at 0.05.

Turning to CCGCCUAACACUGCCAAUGCCGCUCCCAAGCCCGGCUAAAAGUGGAGGGGGCGG, the self-cleavage was 0.03.

For CCGCCUAACACUGCCAAUGCCGAUCCCAAGCCCGGCUAAAAGUGGAGGGGGCGG, the self-cleavage was found to be 0.09.

In the case of CCGCCUAACACUGCCAAUGCCGGUCCCAAGCCCGGCUAAAAGUGGAGGGGGUGG, the self-cleavage worked out at 0.82.

Take CCGCCUAACACUGCCAAUGCCGGUCCCAAGCCCGGCUAAAAGUGGAGGGGGGGG: the self-cleavage is 0.51.

Consider CCGCCUAACACUGCCAAUGCCGGUCCCAAGCCCGGCUAAAAGUGGAGGGGGAGG, for which the self-cleavage stood at 0.37.

As to CCGCCUAACACUGCCAAUGCCGGUCCCAAGCGCGGCUAAAAGUGGAGGGGGCGG, the self-cleavage stood at 0.06.

In the case of CCGCCUAACACUGCCAAUGCCGGUCCCAAGCACGGCUAAAAGUGGAGGGGGCGG, the self-cleavage came out at 0.06.

For the variant CCGCCUAACACUGCCAAUGCCGGUCCCAAGCUCGGCUAAAAGUGGAGGGGGCGG, the self-cleavage is 0.07.

Regarding CCGCCUAACACUGCCAAUGCCGGUCCCAAGCCCGGCUAAAAGUAGAGGGGGCGG, the self-cleavage was found to be 0.16.

Take CCGCCUAACACUGCCAAUACCGGUCCCAAGCCCGGCUAAAAGUGGAGGGGGCGG: the self-cleavage came out at 0.76.

Consider CCGCCUAACACUGCCAAUUCCGGUCCCAAGCCCGGCUAAAAGUGGAGGGGGCGG, for which the self-cleavage was 0.82.

CCGCCUAACACUGCCAAUCCCGGUCCCAAGCCCGGCUAAAAGUGGAGGGGGCGG: the self-cleavage turned out to be 0.56.

With CCGCCUAACACUGCCAAUGCCCGUCCCAAGCCCGGCUAAAAGUGGAGGGGGCGG, the self-cleavage came out at 0.08.

For CCGCCUAACACUGCCAAUGCCUGUCCCAAGCCCGGCUAAAAGUGGAGGGGGCGG, the self-cleavage was determined as 0.35.

In the case of CCGCCUAACACUGCCAAUGCCAGUCCCAAGCCCGGCUAAAAGUGGAGGGGGCGG, the self-cleavage was 0.6.

Regarding CCGCCUAACACUGCCAAUGCCGGUCCUAAGCCCGGCUAAAAGUGGAGGGGGCGG, the self-cleavage is 0.09.

On to CCGCCUAACACUGCCAAUGCCGGUCCAAAGCCCGGCUAAAAGUGGAGGGGGCGG, for which the self-cleavage turned out to be 0.07.

For the variant CCGCCUAACACUGCCAAUGCCGGUCCGAAGCCCGGCUAAAAGUGGAGGGGGCGG, the self-cleavage was determined as 0.05.

Consider CCGCCUAACACUGCCAAUGCCGGUCCCAAGCCCCGCUAAAAGUGGAGGGGGCGG, for which the self-cleavage is 0.39.

Turning to CCGCCUAACACUGCCAAUGCCGGUCCCAAGCCCAGCUAAAAGUGGAGGGGGCGG, the self-cleavage came out at 0.88.

Take CCGCCUAACACUGCCAAUGCCGGUCCCAAGCCCUGCUAAAAGUGGAGGGGGCGG: the self-cleavage was found to be 0.75.

Consider CCGCCUAACACUGCCAAUGCGGGUCCCAAGCCCGGCUAAAAGUGGAGGGGGCGG, for which the self-cleavage came to 0.05.

On to CCGCCUAACACUGCCAAUGCUGGUCCCAAGCCCGGCUAAAAGUGGAGGGGGCGG, for which the self-cleavage worked out at 0.46.

For the variant CCGCCUAACACUGCCAAUGCAGGUCCCAAGCCCGGCUAAAAGUGGAGGGGGCGG, the self-cleavage stood at 0.54.

For the variant CCGCCUAACACUGCCAAUGCCGGUCCCAAGACCGGCUAAAAGUGGAGGGGGCGG, the self-cleavage was found to be 0.03.

For the variant CCGCCUAACACUGCCAAUGCCGGUCCCAAGGCCGGCUAAAAGUGGAGGGGGCGG, the self-cleavage was 0.04.

For CCGCCUAACACUGCCAAUGCCGGUCCCAAGUCCGGCUAAAAGUGGAGGGGGCGG, the self-cleavage turned out to be 0.1.

On to CCGCCUAACACUGCCAAUGCCGGUCCCAAGCCCGACUAAAAGUGGAGGGGGCGG, for which the self-cleavage was found to be 0.94.

CCGCCUAACACUGCCAAUGCCGGUCCCAAGCCCGCCUAAAAGUGGAGGGGGCGG: the self-cleavage was determined as 0.75.

Consider CCGCCUAACACUGCCAAUGCCGGUCCCAAGCCCGUCUAAAAGUGGAGGGGGCGG, for which the self-cleavage is 0.95.
